Assay results reported in ChEMBL document CHEMBL1138032, “New 2',6'-dimethyl-L-tyrosine (Dmt) opioid peptidomimetics based on the Aba-Gly scaffold. Development of unique mu-opioid receptor ligands” (J Med Chem, 2006).
Square brackets hold non-standard residues; d marks the D form. Peptide text beside a SMILES is read from it. * marks the point of attachment. Dmt = Cc1cc(O)cc(C)c1C[C@H](N)C(=O)O; Tic = O=C(O)[C@@H]1Cc2ccccc2CN1; NHBn = c1ccc(CN*)cc1; NHPh = c1ccc(N*)cc1

Assays:
[1] = target: Opioid receptors; mu & delta (Homo sapiens) (UniProt P41143+P35372); test: Selectivity for delta opioid receptor over mu opioid receptor; type: protein assay
Opioid receptors; mu & delta (Homo sapiens), sequence (P35372 whole entry, looked up): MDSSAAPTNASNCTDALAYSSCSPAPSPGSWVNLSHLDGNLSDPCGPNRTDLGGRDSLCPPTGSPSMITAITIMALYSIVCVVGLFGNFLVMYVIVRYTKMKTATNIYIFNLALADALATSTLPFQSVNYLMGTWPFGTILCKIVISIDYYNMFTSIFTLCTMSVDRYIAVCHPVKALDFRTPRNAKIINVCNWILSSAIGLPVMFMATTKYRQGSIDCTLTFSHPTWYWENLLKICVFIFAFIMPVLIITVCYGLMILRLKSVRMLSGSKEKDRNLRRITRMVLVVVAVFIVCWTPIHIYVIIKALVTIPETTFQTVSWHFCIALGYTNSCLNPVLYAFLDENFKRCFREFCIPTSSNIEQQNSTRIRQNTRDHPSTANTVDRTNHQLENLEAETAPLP
Opioid receptors; mu & delta (Homo sapiens), sequence (P41143 whole entry, looked up): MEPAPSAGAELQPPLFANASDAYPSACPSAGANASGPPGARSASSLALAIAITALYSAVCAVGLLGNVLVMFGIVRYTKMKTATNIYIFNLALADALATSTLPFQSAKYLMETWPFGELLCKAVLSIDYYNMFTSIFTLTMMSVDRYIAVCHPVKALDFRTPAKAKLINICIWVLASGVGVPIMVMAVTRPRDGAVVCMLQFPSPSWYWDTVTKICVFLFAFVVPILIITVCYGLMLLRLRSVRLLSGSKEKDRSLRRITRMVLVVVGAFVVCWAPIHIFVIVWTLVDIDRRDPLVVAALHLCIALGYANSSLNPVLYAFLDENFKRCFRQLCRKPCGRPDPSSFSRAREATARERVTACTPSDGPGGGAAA
Summary of the method: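 Non-specific binding was set with 2 μM unlabeled peptide. Five to eight peptide doses were run in duplicate, with independent repeats on different preparations. Samples were filtered on 0.1% polyethylenimine-soaked glass fiber filters and washed thrice with ice-cold buffered BSA. Ki was derived by Cheng–Prusoff.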

Mu-type opioid receptor = Mu-type opioid receptor (Cavia porcellus, UniProt P97266); test: Agonist activity at mu opioid receptor by guinea pig ileum assay; type: functional, tissue-based
Mu-type opioid receptor, sequence (P97266 whole entry): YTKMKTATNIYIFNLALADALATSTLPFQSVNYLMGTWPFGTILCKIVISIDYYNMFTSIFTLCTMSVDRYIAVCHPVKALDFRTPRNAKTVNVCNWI
Summary of the method: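 Myenteric plexus–longitudinal muscle from male guinea pig ileum was field-stimulated with supramaximal bipolar rectangular pulses. Agonism was read as inhibition of the electrically evoked twitch, referenced to dermorphin. IC50 came from dose-response curves over at least six experiments on fresh tissue.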

[2] = target: Delta-type opioid receptor (Mus musculus, UniProt P32300); test: (§1) Agonist activity at delta opioid receptor by mouse vas deferens assay; type: functional, tissue-based
Delta-type opioid receptor, sequence (P32300 whole entry): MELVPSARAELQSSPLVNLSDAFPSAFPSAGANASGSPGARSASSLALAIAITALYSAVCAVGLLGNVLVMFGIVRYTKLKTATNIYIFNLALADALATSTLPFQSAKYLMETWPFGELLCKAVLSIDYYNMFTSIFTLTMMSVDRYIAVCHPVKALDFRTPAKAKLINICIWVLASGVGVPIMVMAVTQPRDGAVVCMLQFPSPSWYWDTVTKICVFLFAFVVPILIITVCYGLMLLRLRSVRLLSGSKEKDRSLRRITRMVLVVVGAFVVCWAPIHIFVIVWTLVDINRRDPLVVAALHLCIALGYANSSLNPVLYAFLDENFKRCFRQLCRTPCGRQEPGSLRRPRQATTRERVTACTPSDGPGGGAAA
Summary of the method: (§2)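 Isolated mouse vas deferens was field-stimulated with supramaximal bipolar rectangular pulses. Agonism was read as inhibition of the electrically evoked twitch, referenced to deltorphin C. IC50 came from dose-response curves over at least six experiments on fresh tissue.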

[3] = target: Delta-type opioid receptor (Mus musculus) (UniProt P32300); test: Activity at delta opioid receptor by mouse vas deferens assay; type: functional, tissue-based; details: filed as partial agonist; summary of the method: as §2
Delta-type opioid receptor (Mus musculus), sequence (P32300 whole entry): as above

[4] = target: Delta-type opioid receptor (Mus musculus) (UniProt P32300); test: as §1; type: functional, tissue-based; summary of the method: as §2

| Structure (SMILES) | Selectivity ratio [1] | IC50 (Mu-type opioid receptor) [µM] | IC50 [2] [µM] | Activity [3] | %max [4] [%] |
| --- | --- | --- | --- | --- | --- |
| Cc1cc(O)cc(C)c1C[C@H](N)C(=O)N1Cc2ccccc2C[C@H]1C(=O)NCC(=O)NCc1ccccc1 (H-[Dmt]-[Tic]-Gly-NHBn) | 5.3 | 0.00269 |  |  |  |
| Cc1cc(O)cc(C)c1C[C@H](N)C(=O)N1Cc2ccccc2C[C@H]1C(=O)NCC(=O)Nc1ccccc1 (H-[Dmt]-[Tic]-Gly-NHPh) | 3.6 | 0.00257 | 0.00302 |  |  |
| Cc1cc(O)cc(C)c1C[C@H](N)C(=O)N[C@H]1Cc2ccccc2CN(Cc2nc3ccccc3[nH]2)C1=O |  | 0.231 | 2.7 | Partial agonist | 40 |
| Cc1cc(O)cc(C)c1C[C@H](N)C(=O)N[C@H]1Cc2ccccc2CN(CC(=O)NCc2ccccc2)C1=O |  | 0.051 | 0.83 |  |  |
| Cc1cc(O)cc(C)c1C[C@H](N)C(=O)N[C@H]1Cc2ccccc2CN(CC(=O)Nc2ccccc2)C1=O |  | 0.095 | 0.65 | Partial agonist | 40 |
